This is an account of results in PMC9862713 (Bioorganic & Medicinal Chemistry, 2023).

Each structure is given as a SMILES string. In brackets after ≈: the same amount, converted by molar mass. Entries after “also recorded” stand apart in the source; their conditions may differ.

The test system of data set [1] is HEK-293. As to the kind of experiment: MTT cell viability / cytotoxicity assay. It counts as cell-based, Human. The following applies: 24 and 48 h, concentrations up to 100 µM. The method, boiled down:
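HEK-293 cells kept in DMEM with 2 mM L-glutamine, 10% heat-inactivated FBS and 1% pen/strep at 37 °C, 5% CO2. Seeded at 10,000 cells/well; compound or DMSO vehicle (0.5% final) added 24 h later, 24 or 48 h exposure. MTT 0.5 mg/ml final for 2 h at 37 °C, ethanol solubilisation, A570 (ref 650 nm). Eight serial dilutions in triplicate, sigmoidal dose–response fit; mean ± SD, three independent experiments.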

Data set [2] is described as follows: Aqueous kinetic solubility in PBS pH 7.4. It counts as physicochemical. Conditions: for solubility kinetic at 24 h: phosphate buffered saline (PBS), pH 7.4, Kinetic solubility Sk.
Data set [3] has as its target SARS-CoV-2 RdRp (Severe acute respiratory syndrome coronavirus 2, UniProt P0DTD1). In words: RdRp enzymatic assay. It counts as biochemical.
The mark [4] stands for this setting: PBS pH 7.4, 25 °C, 24 h, target 250 µM, 2.5 % DMSO.

Consider `CCCCOc1c(-c2ccc(O)c(O)c2)oc2cc(O)cc(O)c2c1=O` [Compound 4], for which the “Cytotoxicity on HEK-293” value in data set [1] is “no cytotoxicity effects; also recorded: did not appear to be cytotoxic”.

On to `O=c1c(OCCO)c(-c2ccc(O)c(O)c2)oc2cc(O)cc(O)c12` [Compound 5], for which the “Cytotoxicity on HEK-293” value in data set [1] is given as “no cytotoxicity effects; also recorded: did not appear to be cytotoxic”.

As to `O=c1c(OCCCO)c(-c2ccc(O)c(O)c2)oc2cc(O)cc(O)c12` [Compound 6], the “Kinetic solubility Sk” value in data set [2] (setting [4]) stood at 231 µM. Further, the “Cytotoxicity on HEK-293” value in data set [1] is on record as “did not appear to be cytotoxic; also recorded: no cytotoxicity”.

For the compound `O=c1cc(Cc2ccc(O)c(O)c2)oc2cccc(O)c12` [Compound 7], the “Improvement of kinetic solubility” value in data set [2] (compared to the hits (luteolin, quercetin)) is listed as 3 to 4 fold.

In the case of `CC(c1ccc(O)c(O)c1)c1cc(=O)c2c(O)cccc2o1` (stereo not drawn) [Compound 8], the “Cytotoxicity on HEK-293” value in data set [1] is reported as “no cytotoxicity effects; also recorded: did not appear to be cytotoxic”.

For `O=c1cc(C(CCCC(F)(F)F)c2ccc(O)c(O)c2)oc2cccc(O)c12` (stereo not drawn) [Compound 10], the “IC50 against SARS-CoV-2 RdRp” value in data set [3] (enzymatic assay, 37 °C, 60 min, duplicate) is “no inhibition”.

`O=c1cc(/C=C/c2ccc(O)c(O)c2)oc2cccc(O)c12` [Compound 12] had a kinetic solubility at 24 h in data set [2] (setting [4]) of 1 µM (≈ 0.296 µg/mL).

Turning to `O=C(Oc1ccc(O)c(O)c1)c1cc(=O)c2c(O)cccc2o1` [Compound 14], in data set [2] (setting [4]), the kinetic solubility at 24 h turned out to be 1 µM (≈ 0.314 µg/mL). In data set [3] (compared to 12 and 13), the “Increase of activity (IC50 ratio)” value was “about 4 fold”.

For `O=C(OCCc1ccc(O)c(O)c1)c1cc(=O)c2c(O)cccc2o1` [Compound 15], the “Drop of potency (IC50 ratio)” value in data set [3] (compared to the rigid ester 14) came to 22 fold.

For `O=C(NCCNC(=S)Nc1ccc(O)c(O)c1)c1cc(=O)c2c(O)cccc2o1` [Compound 17], the solubility (kinetic) at 24 h in data set [2] (setting [4]) turned out to be 1 µM (≈ 0.415 µg/mL).
